pKi: −log10 of the molar value. “And” between values parts separate entries of the source, which are not always exact repeats. Equal values may be shown once. Blank lines part the entries; values can stand above or below the compound they belong to.
Tests used:
rat = details: ref ScienceLab.com; cited from earlier work
[1] = test system: unilaterally lesioned rats; assay: L-dopa dependent abnormal involuntary movements; format: in vivo, rat; details: for Normalized total AIMs score, percent relative to vehicle control: 10 mg/kg
D2 dopamine receptor = details: transfected CHO cells; maximum 10^-5 M; ref Grundt et al., 2005; cited from earlier work
[2] = molecular target: human D2 dopamine receptor; details: read-out: Ki at dopamine D2 receptors; ref Grundt et al., 2005; cited from earlier work
D3 dopamine receptor = details: transfected CHO cells; maximum 10^-5 M; ref Grundt et al., 2005; cited from earlier work
[3] = test system: unilaterally lesioned rats; assay: Cylinder test of forelimb usage; format: in vivo, rat; details: PG01042 10 mg/kg with L-dopa/benserazide 8 mg/kg each
Outline: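 Unilaterally lesioned rats received saline, L-dopa plus benserazide (8 mg/kg each), or these with the test compound (10 mg/kg). In the cylinder, an observer scored which forelimb first touched the Plexiglas wall (left, right or both) during rearing. The right forelimb was contralateral to the lesion. Scoring began 12 min (5 min) and 20 min (until >13 touches/rat) post injection. Read-out was percent usage, n = 7.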

[4] = test system: unilaterally lesioned rats; assay: Apomorphine-dependent AIMs in unilaterally lesioned rats; format: in vivo, rat
Outline: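 Unilaterally lesioned rats received the test compound (10 mg/kg i.p.) or vehicle, immediately followed by apomorphine 0.05 mg/kg s.c. Total AIMs scores were summed over time and expressed as percent of vehicle control, as mean ± S.E.M., n = 12. Periods analysed: 0–60, 0–40 and 50–60 min.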

D3 dopamine receptors = D3 dopamine receptors (Homo sapiens, UniProt P35462); format: cell-based; details: transfected HEK cells; test ligand 10 nM; relative to quinpirole
D3 dopamine receptors, sequence (P35462 whole entry): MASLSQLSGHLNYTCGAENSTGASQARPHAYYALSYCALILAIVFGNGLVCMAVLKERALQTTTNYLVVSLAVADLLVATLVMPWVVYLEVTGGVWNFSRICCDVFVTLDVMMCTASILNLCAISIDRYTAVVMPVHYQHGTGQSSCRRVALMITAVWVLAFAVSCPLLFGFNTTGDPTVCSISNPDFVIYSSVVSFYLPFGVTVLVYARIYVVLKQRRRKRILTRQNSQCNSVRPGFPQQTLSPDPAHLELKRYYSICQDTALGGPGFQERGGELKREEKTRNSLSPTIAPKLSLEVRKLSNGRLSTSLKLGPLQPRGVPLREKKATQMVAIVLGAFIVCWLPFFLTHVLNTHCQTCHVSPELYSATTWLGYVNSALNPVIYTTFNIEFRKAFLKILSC

[5] = test system: unilaterally lesioned rats; assay: Rotarod test of motor performance and coordination; format: in vivo, rat; details: 10 mg/kg i.p.; 30 and 60 minutes post drug administration; p ≥ 0.10
[6] = test system: human D3 dopamine receptor; details: binding; ref Grundt et al., 2005; cited from earlier work
[7] = 10 mg/kg i.p., 0 min pretreatment, L-dopa/benserazide 8 mg/kg each, n = 12

Compound: C[S+](C)[O-] [DMSO, dimethylsulfoxide]
Oral acute LD50 (rat): 14500 mg/kg

Precipitation of AIMs by test drug alone ([1]; 10 mg/kg i.p., during the 60 min pretreatment period before L-dopa): did not precipitate any AIMs | Intrinsic activity at D3 receptors, adenylyl cyclase inhibition (D3 dopamine receptors): agonist
Compound: O=C(NCCCCN1CCN(c2cccc(Cl)c2Cl)CC1)c1ccc(-c2cccnc2)cc1 [PG01042, N-(4-(4-(2,3-dichlorophenyl)piperazin-1-yl)butyl)-4-(pyridin-3-yl)benzamide]
Mean reduction in the total AIMs score ([1]; 1 mg/kg i.p., 0 min pretreatment, L-dopa/benserazide 8 mg/kg each, n = 12): 8.4 ± 7.3% | Mean reduction in the total AIMs score ([1]; 3 mg/kg i.p., 0 min pretreatment, L-dopa/benserazide 8 mg/kg each, n = 12, dose response experiment): 25.2 ± 4.4% | Percent reduction of axial twisting AIM score [1, 7]: 78.5 ± 4.6% | Percent reduction of forelimb movement AIM score [1, 7]: 56% and 56.0 ± 3.1% | Percent reduction of locomotion AIM score [1, 7]: 80.4 ± 9.5% | Percent reduction of orolingual AIM score [1, 7]: 76.5 ± 10.8% | Normalized total AIMs score, percent relative to vehicle control ([1]; 0 minutes pretreatment before L-dopa/benserazide 8 mg/kg): 29.4 ± 6.1% | Normalized total AIMs score, percent relative to vehicle control ([1]; 60 minutes pretreatment before L-dopa/benserazide 8 mg/kg): 68.0 ± 8.6% | Effect on total AIM scores versus vehicle control ([1]; PG01042 3 mg/kg simultaneously with L-dopa 8 mg/kg i.p., F(1,22) = 14.4, n = 12): significantly attenuate | IC50 for attenuation of total AIMs score, linear regression analysis ([1]; i.p., 0 min pretreatment, doses 0 to 10 mg/kg, L-dopa/benserazide 8 mg/kg each): 6.6 mg/kg | IC50 for attenuation of total AIMs score, one site fit ([1]; i.p., 0 min pretreatment, curve constrained to 0 and 100%, r^2 = 0.98): 5.6 mg/kg | Intrinsic activity at D2 receptors, mitogenic assay (D2 dopamine receptor): partial agonist | pKi [2]: 7.74 | Intrinsic activity at D3 receptors, mitogenic assay (D3 dopamine receptor): partial agonist | Use of right (compromised) forelimb ([3]; 12 minutes post injection, n = 7): 70.1 ± 2.3% | Use of right paw ([3]; 20 minutes post injection): 85.0 ± 4.6% | Percent reduction in the total AIMs score, apomorphine-dependent ([4]; 10 mg/kg i.p. simultaneously with apomorphine 0.05 mg/kg s.c., 0 to 60 minutes, n = 12): 14.5 ± 3.0% | Percent attenuation of the AIMs minus locomotor scores, apomorphine-dependent ([4]; PG01042 simultaneously with apomorphine 0.05 mg/kg s.c., whole time period): approximately 15% | Latency to fall on rotarod versus vehicle control [5]: no statistical significant difference | D3 selectivity compared to the D2 dopamine receptor subtype [6]: 39 fold and > 39 fold

Compound: Cl.O=C1CC2(CCCC2)CC(=O)N1CCCCN1CCN(c2ncccn2)CC1 [buspirone, N-[4-[4-(2-pyrimidinyl)-1-piperazinyl]butyl]-8-azaspiro[4.5]decane-7,9-dione hydrochloride, reference compound]
%Reduction of total AIMs values ([1]; buspirone 1 mg/kg i.p. with L-dopa 8 mg/kg and benserazide 8 mg/kg, n = 12): 34.8 ± 6.2% | Effect on total AIM scores versus vehicle control ([1]; buspirone 4 mg/kg 30 minutes prior to L-dopa 8 mg/kg i.p., p < 0.001, n = 10): significant reduction

Intrinsic activity at D3 receptors, adenylyl cyclase inhibition (D3 dopamine receptors): antagonist
Compound: O=C(NC/C=C/CN1CCN(c2cccc(Cl)c2Cl)CC1)c1ccc(-c2ccccn2)cc1 [PG01037, (E)-N-(4-(4-(2,3-dichlorophenyl)piperazin-1-yl)but-2-enyl)-4-(pyridin-2-yl)benzamide]
Intrinsic activity at D3 receptors, mitogenic assay (D3 dopamine receptor): antagonist

Compound: COc1ccccc1N1CCN(CCN(C(=O)C2CCCCC2)c2ccccn2)CC1 [WAY 100635, reference compound]
Reduction in the attenuation of total AIMs score by PG01037 ([1]; WAY 100635 1 mg/kg 10 min before PG01037 3 mg/kg, L-dopa 8 mg/kg i.p.): no reduction

Reference: publication PMC3820002 (Neuropharmacology, 2010)
